Experiments:
Angiopoietin-1 receptor = Angiopoietin-1 receptor (Homo sapiens, UniProt Q02763); experiment: Inhibition of human recombinant TIE2
Method in brief: (§1)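 Recombinant human tyrosine kinases (EPHB4, TIE2, VEGF-R2, VEGF-R3), expressed in Sf9 insect cells as GST- or His-fusions, with poly(Glu,Tyr) 4:1 as substrate. Conditions: 1 µM [γ-33P]ATP, pH 7.5 HEPES buffer with Mg/Mn, DTT and vanadate, 30 °C for 80 min, 1% DMSO. Ten concentrations were tested and IC50 came from scintillation counting of incorporated 33P.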

[1] = target: T1, Serine/threonine-protein kinase PLK4 (Homo sapiens, UniProt O00444); experiment: Inhibition of human recombinant SAK
T1 sequence (O00444 whole entry): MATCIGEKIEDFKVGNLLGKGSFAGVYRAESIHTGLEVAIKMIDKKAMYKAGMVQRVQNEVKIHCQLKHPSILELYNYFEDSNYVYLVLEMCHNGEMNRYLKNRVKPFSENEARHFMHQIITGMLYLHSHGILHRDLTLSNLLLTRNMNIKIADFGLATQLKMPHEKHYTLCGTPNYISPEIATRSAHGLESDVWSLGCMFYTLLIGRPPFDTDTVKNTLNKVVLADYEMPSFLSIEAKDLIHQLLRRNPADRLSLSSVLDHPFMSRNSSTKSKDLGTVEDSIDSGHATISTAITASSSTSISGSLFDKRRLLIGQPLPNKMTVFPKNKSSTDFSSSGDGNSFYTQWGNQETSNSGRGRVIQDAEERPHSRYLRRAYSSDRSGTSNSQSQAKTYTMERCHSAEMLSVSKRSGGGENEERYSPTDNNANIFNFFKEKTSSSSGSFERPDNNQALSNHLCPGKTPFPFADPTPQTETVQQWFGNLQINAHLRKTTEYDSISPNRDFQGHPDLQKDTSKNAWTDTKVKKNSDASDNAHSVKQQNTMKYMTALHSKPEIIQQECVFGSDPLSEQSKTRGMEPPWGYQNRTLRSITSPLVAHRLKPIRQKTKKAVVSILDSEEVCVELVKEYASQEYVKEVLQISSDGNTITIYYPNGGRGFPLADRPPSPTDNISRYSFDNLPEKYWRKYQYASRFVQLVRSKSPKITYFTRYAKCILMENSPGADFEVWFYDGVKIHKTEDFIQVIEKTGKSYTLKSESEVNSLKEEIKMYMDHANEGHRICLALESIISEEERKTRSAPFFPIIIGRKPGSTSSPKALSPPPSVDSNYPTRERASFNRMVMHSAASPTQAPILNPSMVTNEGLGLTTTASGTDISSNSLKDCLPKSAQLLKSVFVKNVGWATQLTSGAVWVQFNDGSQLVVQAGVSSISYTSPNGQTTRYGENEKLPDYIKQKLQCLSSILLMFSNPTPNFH
Method in brief: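 Human kinase expressed from cDNA in Sf9 cells (baculovirus) as GST- or His-tagged protein, affinity-purified. 10 compound concentrations, 1% DMSO final, 30 °C for 80 min. Stopped with H₃PO₄, 33P incorporation counted, IC50 derived.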

[2] = target: Vascular endothelial growth factor receptor 2 (Homo sapiens, UniProt P35968); experiment: Inhibition of human recombinant VEGFR2; method in brief: as §1
[3] = target: Vascular endothelial growth factor receptor 3 (Homo sapiens, UniProt P35916); experiment: Inhibition of human recombinant VEGFR3; method in brief: as §1
Homo sapiens [4] = species: Homo sapiens; experiment: Antiangiogenic activity in VEGF-induced HLMEC assessed as sprouts per bead at 1.3 uM after 24 hrs by sprouting assay; type: functional
Method in brief: (§2)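 HLMEC seeded on cytodex-3 microcarrier beads and embedded in 3D fibrinogen gel with 20 ng/mL VEGF plus compound at a final 1.3 or 2.6 µM (from 1 mM DMSO stock). Gel polymerised with 0.65 U/mL thrombin and overlaid with MCDB131, 5% FCS, 5% human serum and 200 U/mL Trasylol. Negative control: gel without growth factors. After 24 h, fixed in 1% PFA; sprouts per 50 beads counted microscopically. Triplicates per condition, n = 9 experiments.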

Homo sapiens [5] = species: Homo sapiens; experiment: Antiangiogenic activity in VEGF-induced HLMEC assessed as number of sprouts per bead at 2.6 uM after 24 hrs by sprouting assay; type: functional; method in brief: as §2
Homo sapiens [6] = species: Homo sapiens; experiment: Induction of apoptosis in HDMEC assessed as cleaved caspase 3 at 1.3 uM after 24 hrs; type: functional
Method in brief: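 HDMEC incubated 24 h with compound. Adherent cells and supernatant harvested together, stained with an antibody to cleaved caspase-3, and analysed by FACS as percent apoptotic cells. Three independent repeats.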

Aurora kinase B = Aurora kinase B (Homo sapiens, UniProt Q96GD4); experiment: Inhibition of human recombinant Aurora B
Method in brief: (§3)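 Aurora-A or Aurora-B, human cDNA expressed in Sf9 cells as tagged recombinant protein, phosphorylating Tetra(LRRWSLG). Reactions used 60 mM HEPES pH 7.5, Mg2+/Mn2+ (3 mM each), 1.2 mM DTT, vanadate and 1 µM [γ-33P]ATP, ran 80 min at 30 °C and were stopped with 2% H3PO4.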

[7] = target: Cyclin-dependent kinase 2 (Homo sapiens, UniProt P24941); experiment: Inhibition of human recombinant CDK2/cyclin A
Method in brief: (§4)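 Human kinases expressed in Sf9 cells by baculovirus as GST or His fusions and affinity purified. Radiometric 33PanQinase assay: 60 mM HEPES-NaOH pH 7.5, 3 mM MgCl2, 3 mM MnCl2, 3 µM orthovanadate, 1.2 mM DTT, 1 µM [γ-33P]ATP, 50-400 ng enzyme, 1% DMSO; 30 °C, 80 min. Substrates: B-Raf-VE, MEK1 KM; CDK2/CycA, histone H1; CK2-A1, casein; COT, autophosphorylation. IC50 from 10 concentrations; 33Pi incorporation by scintillation.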

[8] = target: Cyclin-dependent kinase 4/cyclin D1 (Homo sapiens, UniProt P11802); experiment: Inhibition of human recombinant CDK4/cyclin D1; type: protein-complex assay
Method in brief: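 CDK4/CycD1 (human, baculovirus/Sf9, affinity-purified) with Rb-CTF as substrate. The radiometric FlashPlate assay held 1 µM [γ-33P]ATP in HEPES-NaOH pH 7.5 with 3 mM MgCl2 and 3 mM MnCl2.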

[9] = target: Mitogen-activated protein kinase kinase kinase 8 (Homo sapiens, UniProt P41279); experiment: Inhibition of human recombinant COT; method in brief: as §4
[10] = target: Receptor tyrosine-protein kinase erbB-2 (Homo sapiens, UniProt P04626); experiment: Inhibition of human recombinant ERBB2
Method in brief: (§5)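 Human kinases expressed in Sf9 cells via baculovirus as GST or His fusions and affinity purified. 33PanQinase assay in 60 mM HEPES-NaOH pH 7.5, 3 mM MgCl2, 3 mM MnCl2, 3 µM orthovanadate, 1.2 mM DTT, 1 µM [γ-33P]ATP, 1% DMSO; 30 °C, 80 min. Substrates: poly(Glu,Tyr) 4:1 for ERBB2, IGF1-R and SRC; poly(Ala,Glu,Lys,Tyr) 6:2:5:1 for FLT3. IC50 from 10 concentrations by scintillation counting.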

Focal adhesion kinase 1 = Focal adhesion kinase 1 (Homo sapiens, UniProt Q05397); experiment: Inhibition of human recombinant FAK
Insulin receptor = Insulin receptor (Homo sapiens, UniProt P06213); experiment: Inhibition of human recombinant INS-R
Aurora kinase A = target: T2, Aurora kinase A (Homo sapiens, UniProt O14965); experiment: Inhibition of human recombinant Aurora A; method in brief: as §3
T2 sequence (O14965 whole entry): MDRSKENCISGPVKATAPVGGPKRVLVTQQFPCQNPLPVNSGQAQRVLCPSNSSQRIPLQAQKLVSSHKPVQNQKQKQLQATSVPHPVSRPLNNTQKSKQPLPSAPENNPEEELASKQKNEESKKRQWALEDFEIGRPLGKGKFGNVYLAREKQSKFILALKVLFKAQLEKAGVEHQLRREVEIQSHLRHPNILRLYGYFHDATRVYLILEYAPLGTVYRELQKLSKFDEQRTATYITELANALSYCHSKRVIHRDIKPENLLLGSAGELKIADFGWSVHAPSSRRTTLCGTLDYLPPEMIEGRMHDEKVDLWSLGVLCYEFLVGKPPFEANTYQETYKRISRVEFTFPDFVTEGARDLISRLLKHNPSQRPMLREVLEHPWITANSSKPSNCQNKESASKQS

[11] = target: Proto-oncogene tyrosine-protein kinase Src (Homo sapiens, UniProt P12931); experiment: Inhibition of human recombinant SRC; method in brief: as §5

Sequence of Angiopoietin-1 receptor (Q02763 whole entry, the tested form may be a part): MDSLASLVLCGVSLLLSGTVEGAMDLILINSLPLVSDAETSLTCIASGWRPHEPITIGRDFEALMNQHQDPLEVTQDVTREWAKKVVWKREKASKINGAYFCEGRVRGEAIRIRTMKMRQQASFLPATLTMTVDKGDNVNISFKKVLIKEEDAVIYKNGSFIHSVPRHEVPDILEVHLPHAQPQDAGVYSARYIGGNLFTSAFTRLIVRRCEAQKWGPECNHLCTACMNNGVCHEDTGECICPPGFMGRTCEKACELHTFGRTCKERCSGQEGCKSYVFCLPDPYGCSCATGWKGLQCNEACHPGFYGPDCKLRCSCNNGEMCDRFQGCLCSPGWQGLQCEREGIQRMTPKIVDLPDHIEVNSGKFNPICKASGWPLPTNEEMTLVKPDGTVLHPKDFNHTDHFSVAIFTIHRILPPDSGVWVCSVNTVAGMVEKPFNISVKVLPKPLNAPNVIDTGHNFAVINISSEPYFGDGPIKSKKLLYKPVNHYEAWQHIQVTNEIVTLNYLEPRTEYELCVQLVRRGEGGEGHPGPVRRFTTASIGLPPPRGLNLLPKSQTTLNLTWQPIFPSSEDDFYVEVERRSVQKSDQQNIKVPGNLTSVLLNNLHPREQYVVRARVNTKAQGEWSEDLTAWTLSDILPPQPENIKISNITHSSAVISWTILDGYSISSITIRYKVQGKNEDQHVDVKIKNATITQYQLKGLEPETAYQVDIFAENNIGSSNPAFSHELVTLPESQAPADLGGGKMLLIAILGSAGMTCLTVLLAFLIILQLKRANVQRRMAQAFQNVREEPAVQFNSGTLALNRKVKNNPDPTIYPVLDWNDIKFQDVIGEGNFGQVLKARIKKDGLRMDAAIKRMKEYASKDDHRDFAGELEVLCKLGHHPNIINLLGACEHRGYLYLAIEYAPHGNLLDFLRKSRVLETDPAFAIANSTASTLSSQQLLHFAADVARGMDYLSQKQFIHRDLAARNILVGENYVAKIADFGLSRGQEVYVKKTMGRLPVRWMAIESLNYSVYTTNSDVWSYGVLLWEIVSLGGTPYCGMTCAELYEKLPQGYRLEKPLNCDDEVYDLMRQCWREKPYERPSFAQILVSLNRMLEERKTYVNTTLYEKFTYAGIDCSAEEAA
Sequence of Vascular endothelial growth factor receptor 3 (P35916 whole entry): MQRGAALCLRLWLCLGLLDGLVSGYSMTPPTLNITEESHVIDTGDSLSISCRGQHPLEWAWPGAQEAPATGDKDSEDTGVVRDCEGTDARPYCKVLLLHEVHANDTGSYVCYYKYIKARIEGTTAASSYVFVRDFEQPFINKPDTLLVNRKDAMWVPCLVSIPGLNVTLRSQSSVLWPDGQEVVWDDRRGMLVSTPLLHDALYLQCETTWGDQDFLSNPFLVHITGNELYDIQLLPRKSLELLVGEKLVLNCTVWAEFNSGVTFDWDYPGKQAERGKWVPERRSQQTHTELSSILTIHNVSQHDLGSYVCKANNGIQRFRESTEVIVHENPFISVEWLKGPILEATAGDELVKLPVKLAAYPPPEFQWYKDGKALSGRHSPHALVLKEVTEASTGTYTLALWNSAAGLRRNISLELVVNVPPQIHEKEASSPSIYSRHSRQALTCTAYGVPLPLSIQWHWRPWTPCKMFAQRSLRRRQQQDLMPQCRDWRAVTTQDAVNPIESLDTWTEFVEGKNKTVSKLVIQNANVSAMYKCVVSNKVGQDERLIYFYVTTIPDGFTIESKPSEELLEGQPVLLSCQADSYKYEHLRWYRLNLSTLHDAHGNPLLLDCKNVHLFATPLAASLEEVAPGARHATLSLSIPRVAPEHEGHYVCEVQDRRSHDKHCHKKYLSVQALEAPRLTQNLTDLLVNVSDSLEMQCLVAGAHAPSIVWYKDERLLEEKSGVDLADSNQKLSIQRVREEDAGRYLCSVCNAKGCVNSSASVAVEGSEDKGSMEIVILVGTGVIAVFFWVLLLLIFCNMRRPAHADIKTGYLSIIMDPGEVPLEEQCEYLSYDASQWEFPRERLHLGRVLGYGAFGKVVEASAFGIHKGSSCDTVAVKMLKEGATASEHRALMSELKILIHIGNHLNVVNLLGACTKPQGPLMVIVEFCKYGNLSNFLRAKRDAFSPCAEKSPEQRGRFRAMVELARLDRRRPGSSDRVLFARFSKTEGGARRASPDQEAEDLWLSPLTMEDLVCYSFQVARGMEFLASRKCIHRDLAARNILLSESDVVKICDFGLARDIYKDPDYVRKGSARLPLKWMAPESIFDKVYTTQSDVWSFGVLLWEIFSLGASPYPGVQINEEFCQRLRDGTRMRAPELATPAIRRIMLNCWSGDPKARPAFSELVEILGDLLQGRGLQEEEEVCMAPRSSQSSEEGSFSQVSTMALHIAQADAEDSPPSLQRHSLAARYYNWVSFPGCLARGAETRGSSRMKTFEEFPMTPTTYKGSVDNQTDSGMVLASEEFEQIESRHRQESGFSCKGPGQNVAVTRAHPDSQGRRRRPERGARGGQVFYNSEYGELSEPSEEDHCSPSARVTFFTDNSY
Sequence of Vascular endothelial growth factor receptor 2 (P35968 whole entry): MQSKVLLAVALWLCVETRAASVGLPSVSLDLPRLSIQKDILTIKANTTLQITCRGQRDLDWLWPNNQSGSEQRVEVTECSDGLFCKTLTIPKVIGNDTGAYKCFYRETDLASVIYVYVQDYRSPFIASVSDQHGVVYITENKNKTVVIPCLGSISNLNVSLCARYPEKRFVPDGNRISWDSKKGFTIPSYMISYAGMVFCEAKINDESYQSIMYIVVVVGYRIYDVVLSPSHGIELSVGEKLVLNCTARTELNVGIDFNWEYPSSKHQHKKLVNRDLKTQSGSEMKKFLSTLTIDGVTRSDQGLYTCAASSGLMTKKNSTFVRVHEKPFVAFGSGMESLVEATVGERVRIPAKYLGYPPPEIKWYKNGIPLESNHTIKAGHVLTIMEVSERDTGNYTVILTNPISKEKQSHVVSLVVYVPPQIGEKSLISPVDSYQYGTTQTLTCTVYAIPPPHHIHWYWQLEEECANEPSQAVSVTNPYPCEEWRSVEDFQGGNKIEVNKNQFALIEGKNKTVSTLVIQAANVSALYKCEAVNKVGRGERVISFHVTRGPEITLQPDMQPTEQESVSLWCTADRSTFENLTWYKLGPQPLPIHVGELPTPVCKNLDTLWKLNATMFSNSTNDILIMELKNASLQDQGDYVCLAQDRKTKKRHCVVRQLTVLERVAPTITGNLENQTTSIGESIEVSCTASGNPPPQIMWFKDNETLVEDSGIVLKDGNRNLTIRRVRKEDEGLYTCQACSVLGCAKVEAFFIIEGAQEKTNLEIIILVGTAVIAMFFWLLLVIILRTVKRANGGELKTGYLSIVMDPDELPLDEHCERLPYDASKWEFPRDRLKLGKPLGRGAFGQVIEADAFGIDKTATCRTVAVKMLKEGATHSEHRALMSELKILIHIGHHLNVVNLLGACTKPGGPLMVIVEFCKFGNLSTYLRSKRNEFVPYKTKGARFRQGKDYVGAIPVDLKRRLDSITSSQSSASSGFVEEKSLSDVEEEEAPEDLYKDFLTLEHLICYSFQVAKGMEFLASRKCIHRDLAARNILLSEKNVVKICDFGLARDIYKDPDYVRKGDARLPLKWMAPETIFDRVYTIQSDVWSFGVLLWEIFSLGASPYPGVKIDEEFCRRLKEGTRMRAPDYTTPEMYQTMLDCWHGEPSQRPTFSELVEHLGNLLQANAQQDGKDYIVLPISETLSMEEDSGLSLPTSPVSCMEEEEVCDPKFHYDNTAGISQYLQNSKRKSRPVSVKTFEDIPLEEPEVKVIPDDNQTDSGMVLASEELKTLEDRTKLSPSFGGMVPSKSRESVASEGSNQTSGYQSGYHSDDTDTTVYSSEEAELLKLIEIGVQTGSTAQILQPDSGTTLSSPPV
Sequence of Focal adhesion kinase 1 (Q05397 whole entry): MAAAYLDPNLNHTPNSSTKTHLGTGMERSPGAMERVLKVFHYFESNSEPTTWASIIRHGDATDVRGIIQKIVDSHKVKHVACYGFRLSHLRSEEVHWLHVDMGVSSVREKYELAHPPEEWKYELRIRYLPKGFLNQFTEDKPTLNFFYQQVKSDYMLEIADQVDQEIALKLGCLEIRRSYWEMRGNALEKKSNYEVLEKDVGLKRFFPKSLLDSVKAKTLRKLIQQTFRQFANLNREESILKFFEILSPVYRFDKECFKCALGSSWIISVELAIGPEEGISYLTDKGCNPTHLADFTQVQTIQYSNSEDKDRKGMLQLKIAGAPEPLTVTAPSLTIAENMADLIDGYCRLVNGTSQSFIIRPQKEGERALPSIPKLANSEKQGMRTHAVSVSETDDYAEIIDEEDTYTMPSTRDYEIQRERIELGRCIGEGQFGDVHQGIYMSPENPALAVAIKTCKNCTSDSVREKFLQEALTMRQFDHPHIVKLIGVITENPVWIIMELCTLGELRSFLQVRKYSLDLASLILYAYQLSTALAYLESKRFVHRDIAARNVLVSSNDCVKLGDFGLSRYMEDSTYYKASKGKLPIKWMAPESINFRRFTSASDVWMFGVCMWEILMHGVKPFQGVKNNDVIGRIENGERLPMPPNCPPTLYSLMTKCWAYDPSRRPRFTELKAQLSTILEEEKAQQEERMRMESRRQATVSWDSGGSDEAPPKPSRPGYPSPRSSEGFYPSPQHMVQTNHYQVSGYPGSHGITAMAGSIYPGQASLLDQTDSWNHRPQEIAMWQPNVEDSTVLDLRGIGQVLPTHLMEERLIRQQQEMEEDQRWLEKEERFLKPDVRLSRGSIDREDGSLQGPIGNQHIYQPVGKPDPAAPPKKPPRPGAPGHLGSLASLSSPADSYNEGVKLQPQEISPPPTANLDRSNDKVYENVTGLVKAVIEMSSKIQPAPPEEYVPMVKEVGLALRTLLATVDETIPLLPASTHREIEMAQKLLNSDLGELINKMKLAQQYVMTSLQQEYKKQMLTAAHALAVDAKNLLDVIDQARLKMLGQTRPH

Row | IC50 (Angiopoietin-1 receptor) | IC50 [1] | IC50 [2] | IC50 [3] | IC50 (Aurora kinase B) | IC50 [7] | IC50 [8] | IC50 [9] | IC50 [10] | IC50 (Focal adhesion kinase 1) | IC50 (Insulin receptor) | IC50 (Aurora kinase A) | IC50 [11] | Structure (SMILES) | inhibition (Homo sapiens [4]) | Activity (Homo sapiens [5]) | Activity (Homo sapiens [6])
1 | 31 µM | 23 µM | 8 µM | 3.2 µM | – | – | – | – | – | – | – | – | – | COc1cc(C2=C(c3cn(CC4COC(C)(C)O4)c4ccccc34)CNC2=O)cc(OC)c1OC (configuration not stated) | – | – | –
2 | – | – | – | – | – | – | – | – | – | – | – | – | – | COc1cc(C2=C(c3c[nH]c4ccccc34)C(=O)NC2=O)cc(OC)c1OC [MALEIMIDE] | 81% | 0.48 | 22.4%
3 | 1.7 µM | 9 µM | 1.5 µM | 2.5 µM | 20 µM | 20 µM | 44 µM | 40 µM | 37 µM | 43 µM | 44 µM | 6.5 µM | – | COc1cc(C2=C(c3cn(COc4ccccc4)c4ccccc34)CNC2=O)cc(OC)c1OC | 41% | – | –
4 | 11 µM | 44 µM | 5.2 µM | 5.3 µM | – | – | – | – | – | 27 µM | – | 33 µM | 29 µM | COc1cc(C2=C(c3cn(COC(C)C)c4ccccc34)CNC2=O)cc(OC)c1OC | – | – | –

— ChEMBL document CHEMBL1157465, “Design, synthesis, and biological evaluation of novel 3-aryl-4-(1H-indole-3yl)-1,5-dihydro-2H-pyrrole-2-ones as vascular endothelial growth factor receptor (VEGF-R) inhibitors” (J Med Chem, 2008)
